Results published in ChEMBL document CHEMBL1126044, “Affinity of human growth hormone-releasing factor (1-29)NH2 analogues for GRF binding sites in rat adenopituitary” (J Med Chem, 1992).
Each block holds one molecule with its values, some of them ahead of it.

Experiments:
Rattus norvegicus = organism: Rattus norvegicus; test: Residual concentration after 60 min incubation with pituitary homogenates, in the binding assay conditions, by quantitative HPLC method; type: functional
Method in brief: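 Peptide at 10 µM incubated with rat pituitary homogenate (150 µg protein/100 µL) in binding-assay conditions at 23 °C for 0 and 60 min. Reaction stopped with cold 50 mM phosphate pH 0.8 and centrifugation. Controls without homogenate accounted for adsorption. Remaining peptide measured by C18 HPLC (0.01% TFA/acetonitrile gradient, UV 214 nm) and peak-area integration.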

[1] = molecular target: T1, Growth hormone-releasing hormone receptor (Rattus norvegicus, UniProt Q02644); test: Compound was tested to Inhibit [125I]-Growth hormone-releasing factor in rat adenopituitary homogenates
T1 sequence (Q02644 whole entry): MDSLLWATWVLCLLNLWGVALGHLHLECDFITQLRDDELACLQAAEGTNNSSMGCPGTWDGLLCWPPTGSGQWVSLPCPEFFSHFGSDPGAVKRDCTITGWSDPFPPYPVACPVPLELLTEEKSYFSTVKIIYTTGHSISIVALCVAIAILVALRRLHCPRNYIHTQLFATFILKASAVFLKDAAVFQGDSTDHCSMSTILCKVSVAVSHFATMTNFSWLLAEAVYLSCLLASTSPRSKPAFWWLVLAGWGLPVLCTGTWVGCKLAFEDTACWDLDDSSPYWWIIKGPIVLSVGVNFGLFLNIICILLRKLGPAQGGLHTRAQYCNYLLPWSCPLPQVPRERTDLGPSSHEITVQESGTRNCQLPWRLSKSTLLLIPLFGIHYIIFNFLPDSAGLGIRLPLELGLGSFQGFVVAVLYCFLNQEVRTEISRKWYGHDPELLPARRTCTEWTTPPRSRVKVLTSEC
Method in brief: (§1)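 Anterior pituitaries from 2-month-old male Sprague-Dawley rats homogenized in ice-cold 50 mM Tris-HCl pH 7.4 with 5 mM MgCl2, 5 mM EDTA. Homogenate (70–75 µg protein) incubated with 35–50 pM [125I-Tyr10]hGRF(1-44)NH2 and peptide at 0–1000 nM in Tris-HCl buffer pH 7.4 with 5 mM EDTA, 5 mM MgCl2, 0.42% BSA, 60 min at 23 °C. Nonspecific binding defined with 2.4 µM rGRF(1-29)NH2. Bound fraction separated by centrifugation and gamma-counted. IC50 fitted with LIGAND. Mean ± SEM of three experiments, each in duplicate or triplicate.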

[2] = molecular target: T2, Growth hormone-releasing hormone receptor (Rattus norvegicus) (UniProt Q02644); test: Relative affinity compared to hGRF(1-29)NH2; type: functional
T2 sequence (whole entry): T1 sequence (Q02644 whole entry)
Method in brief: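 Radioligand competition in rat anterior pituitary homogenate using [125I-Tyr10]hGRF(1-44)NH2 at 35–50 pM and peptides at 0–1000 nM, 60 min at 23 °C. Relative affinity is the binding IC50 expressed as a percentage relative to hGRF(1-29)NH2.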

[3] = molecular target: T1, Growth hormone-releasing hormone receptor; test: Compound was tested to Inhibit [125I]GRF in rat adenopituitary homogenates; method in brief: as §1

Molecule: H-YADAIFTNSYRKVLQLSARKLLQDIMSR-NH2
- Residual peptide remaining after 60 min (Rattus norvegicus): 88%
- IC50 [1]: 1000 nM

Molecule: CC[C@H](C)[C@H](NC(=O)[C@H](C)NC(=O)[C@H](CC(=O)O)NC(=O)[C@H](C)NC(=O)[C@H](Cc1ccc(O)cc1)NC(=O)CCCCCCCN)C(=O)N[C@@H](Cc1ccccc1)C(=O)N[C@H](C(=O)N[C@@H](CC(N)=O)C(=O)N[C@@H](CO)C(=O)N[C@@H](Cc1ccc(O)cc1)C(=O)N[C@@H](CCCN=C(N)N)C(=O)N[C@@H](CCCCN)C(=O)N[C@H](C(=O)N[C@@H](CC(C)C)C(=O)NCC(=O)N[C@@H](CCC(N)=O)C(=O)N[C@@H](CC(C)C)C(=O)N[C@@H](CO)C(=O)N[C@@H](C)C(=O)N[C@@H](CCCN=C(N)N)C(=O)N[C@@H](CCCCN)C(=O)N[C@@H](CC(C)C)C(=O)N[C@@H](CC(C)C)C(=O)N[C@@H](CCC(N)=O)C(=O)N[C@@H](CC(=O)O)C(=O)N[C@H](C(=O)N[C@@H](CCSC)C(=O)N[C@@H](CO)C(=O)N[C@@H](CCCN=C(N)N)C(N)=O)[C@@H](C)CC)C(C)C)[C@@H](C)O
- Residual peptide remaining after 60 min (Rattus norvegicus): 100%
- Activity [2]: 26%
- IC50 [1]: 21.6 nM

Molecule: CC[C@H](C)[C@H](NC(=O)[C@H](C)NC(=O)[C@H](CC(=O)O)NC(=O)[C@H](C)NC(=O)[C@H](Cc1ccc(O)cc1)NC(=O)CCCN)C(=O)N[C@@H](Cc1ccccc1)C(=O)N[C@H](C(=O)N[C@@H](CC(N)=O)C(=O)N[C@@H](CO)C(=O)N[C@@H](Cc1ccc(O)cc1)C(=O)N[C@@H](CCCN=C(N)N)C(=O)N[C@@H](CCCCN)C(=O)N[C@H](C(=O)N[C@@H](CC(C)C)C(=O)NCC(=O)N[C@@H](CCC(N)=O)C(=O)N[C@@H](CC(C)C)C(=O)N[C@@H](CO)C(=O)N[C@@H](C)C(=O)N[C@@H](CCCN=C(N)N)C(=O)N[C@@H](CCCCN)C(=O)N[C@@H](CC(C)C)C(=O)N[C@@H](CC(C)C)C(=O)N[C@@H](CCC(N)=O)C(=O)N[C@@H](CC(=O)O)C(=O)N[C@H](C(=O)N[C@@H](CCSC)C(=O)N[C@@H](CO)C(=O)N[C@@H](CCCN=C(N)N)C(N)=O)[C@@H](C)CC)C(C)C)[C@@H](C)O
- Activity [2]: 41%

Molecule: H-DAIFTNSYRKVLAQLSARKLLQDIMSR-NH2
- Residual peptide remaining after 60 min (Rattus norvegicus): 93%
- Activity [2]: 1.8%
- IC50 [1]: 311 nM

Molecule: H-YADAIFTNSYRKGQLSARKLLQDIMSR-NH2
- IC50 [3]: > 1000 nM

Molecule: H-ADAIFTSSYRRILGQLYARKLLHEIMNR-NH2
- Residual peptide remaining after 60 min (Rattus norvegicus): 100%
- Activity [2]: 13%

Molecule: H-YADAIFTNSYRKVLGQLSARKLLQDIR-NH2
- Residual peptide remaining after 60 min (Rattus norvegicus): 94%
- Activity [2]: 4.6%

Molecule: CC[C@H](C)[C@H](NC(=O)[C@H](C)NC(=O)[C@H](CC(=O)O)NC(=O)[C@H](C)NC(=O)[C@H](Cc1ccc(O)cc1)NC(=O)CCCCCN)C(=O)N[C@@H](Cc1ccccc1)C(=O)N[C@H](C(=O)N[C@@H](CC(N)=O)C(=O)N[C@@H](CO)C(=O)N[C@@H](Cc1ccc(O)cc1)C(=O)N[C@@H](CCCN=C(N)N)C(=O)N[C@@H](CCCCN)C(=O)N[C@H](C(=O)N[C@@H](CC(C)C)C(=O)NCC(=O)N[C@@H](CCC(N)=O)C(=O)N[C@@H](CC(C)C)C(=O)N[C@@H](CO)C(=O)N[C@@H](C)C(=O)N[C@@H](CCCN=C(N)N)C(=O)N[C@@H](CCCCN)C(=O)N[C@@H](CC(C)C)C(=O)N[C@@H](CC(C)C)C(=O)N[C@@H](CCC(N)=O)C(=O)N[C@@H](CC(=O)O)C(=O)N[C@H](C(=O)N[C@@H](CCSC)C(=O)N[C@@H](CO)C(=O)N[C@@H](CCCN=C(N)N)C(N)=O)[C@@H](C)CC)C(C)C)[C@@H](C)O
- Activity [2]: 85%

Molecule: H-YADAIFTNSYRKVLGLLQDIMSR-NH2
- IC50 [3]: > 1000 nM

Molecule: H-YADAIFTNSYRKVLGQLSARKLLQDIMR-NH2
- Residual peptide remaining after 60 min (Rattus norvegicus): 100%
- Activity [2]: 78%

Molecule: CC[C@H](C)[C@H](NC(=O)[C@H](C)NC(=O)[C@H](CC(=O)O)NC(=O)[C@H](C)NC(=O)[C@@H](N)Cc1ccc(O)cc1)C(=O)N[C@@H](Cc1ccccc1)C(=O)N[C@H](C(=O)N[C@@H](CC(N)=O)C(=O)N[C@@H](CO)C(=O)N[C@@H](Cc1ccc(O)cc1)C(=O)N[C@@H](CCCN=C(N)N)C(=O)N[C@@H](CCCCN)C(=O)N[C@H](C(=O)N[C@@H](CC(C)C)C(=O)NCC(=O)N[C@@H](CCC(N)=O)C(=O)N[C@@H](CC(C)C)C(=O)N[C@@H](CO)C(=O)N[C@@H](C)C(=O)N[C@@H](CCCN=C(N)N)C(=O)N[C@@H](CCCCN)C(=O)N[C@@H](CC(C)C)C(=O)N[C@@H](CC(C)C)C(=O)N[C@@H](CCC(N)=O)C(=O)N[C@@H](CC(=O)O)C(=O)N[C@H](C(=O)N[C@@H](CCSC)C(=O)N[C@@H](CO)C(=O)N[C@@H](CCCN=C(N)N)C(N)=O)[C@@H](C)CC)C(C)C)[C@@H](C)O
- Residual peptide remaining after 60 min (Rattus norvegicus): 81%
- Activity [2]: 100%

Molecule: H-YADAIFTNSYRKVLGQLSARKLLQIMSR-NH2
- Activity [2]: 33%

Molecule: H-YADAIFTNSYRKQLSARKLLQDIMSR-NH2
- IC50 [3]: > 1000 nM

Molecule: H-YADAIFTNSYRKLGQLSARKLLQDIMSR-NH2
- Residual peptide remaining after 60 min (Rattus norvegicus): 89%
- IC50 [1]: > 1000 nM

Molecule: H-YADAIFTNSYRKVLGQLSARKLLDIMSR-NH2
- Residual peptide remaining after 60 min (Rattus norvegicus): 85%
- Activity [2]: 12%

Next, values leading:

- Activity [2]: 30%
- IC50 [1]: 20.3 nM
Molecule: H-YADAIFTNSYRKVLGQLSARKLLQDMSR-NH2

- IC50 [3]: 1000 nM
- Activity [2]: 0.6%
Molecule: H-YADAIFTNSYRKVLGQLSLLQDIMSR-NH2

- Activity [2]: 62%
Molecule: H-YADAIFTNSYRKVLGQLSARKLLQDISR-NH2

- Activity [2]: 57%
- IC50 [1]: 9.8 nM
Molecule: H-HADAIFTSSYRRILGQLYARKLLHEIMNR-NH2

- IC50 [3]: > 1000 nM
Molecule: H-YADAIFTNSYRKVLGLSARKLLQDIMSR-NH2

- Residual peptide remaining after 60 min (Rattus norvegicus): 92%
- Activity [2]: 0.7%
- IC50 [1]: 836 nM
Molecule: H-YADAIFTNSYRVLGQLSARKLLQDIMSR-NH2

- Residual peptide remaining after 60 min (Rattus norvegicus): 100%
- Activity [2]: 5.9%
Molecule: H-YADAIFTSYRKVLGQLSARKLLQDIMSR-NH2

- Residual peptide remaining after 60 min (Rattus norvegicus): 85%
- Activity [2]: 32%
Molecule: CC[C@H](C)[C@H](NC(=O)[C@H](C)NC(=O)[C@H](CC(=O)O)NC(=O)[C@H](C)NC(=O)[C@H](Cc1ccc(O)cc1)NC(C)=O)C(=O)N[C@@H](Cc1ccccc1)C(=O)N[C@H](C(=O)N[C@@H](CC(N)=O)C(=O)N[C@@H](CO)C(=O)N[C@@H](Cc1ccc(O)cc1)C(=O)N[C@@H](CCCN=C(N)N)C(=O)N[C@@H](CCCCN)C(=O)N[C@H](C(=O)N[C@@H](CC(C)C)C(=O)NCC(=O)N[C@@H](CCC(N)=O)C(=O)N[C@@H](CC(C)C)C(=O)N[C@@H](CO)C(=O)N[C@@H](C)C(=O)N[C@@H](CCCN=C(N)N)C(=O)N[C@@H](CCCCN)C(=O)N[C@@H](CC(C)C)C(=O)N[C@@H](CC(C)C)C(=O)N[C@@H](CCC(N)=O)C(=O)N[C@@H](CC(=O)O)C(=O)N[C@H](C(=O)N[C@@H](CCSC)C(=O)N[C@@H](CO)C(=O)N[C@@H](CCCN=C(N)N)C(N)=O)[C@@H](C)CC)C(C)C)[C@@H](C)O

- Activity [2]: 28%
- IC50 [1]: 20.2 nM
Molecule: H-YADAIFTNSYRKVLGQLSARKLLQDIMS-NH2
